Assay results taken from ChEMBL document CHEMBL1240409, “Design, synthesis and evaluation of (E)-alpha-benzylthio chalcones as novel inhibitors of BCR-ABL kinase” (Bioorg Med Chem, 2010).

How the values were obtained:
[1] = tested on: DU-145; test: Growth inhibition of human DU145 cells after 96 hrs by trypan blue exclusion assay; assay type: functional; conditions: DU-145, 96 h
[2] = tested on: K562; test: Growth inhibition of human K562 cells expressing p210Bcr/Abl after 96 hrs by trypan blue exclusion assay; assay type: functional, cell-based; conditions: K562, 96 h
Procedure, shortened: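 K562 cells were kept in RPMI with 10% FBS and penicillin–streptomycin at 37 °C under 5% CO2. Cells were seeded at 1 × 10^5 cells/mL with a range of compound concentrations, using DMSO as the negative control. After 96 h, viability was counted by Trypan blue exclusion and expressed as percent of DMSO control to derive GI50.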

SMILES	GI50 [1] [µM]	GI50 [2] [µM]
COc1ccc(C(=O)/C(=C\c2ccc(Cl)cc2)S(=O)(=O)c2ccc(Cl)cc2)cc1	4	4
Cc1ccc(S(=O)(=O)/C(=C/c2ccccc2OCc2ccccc2)C(=O)c2ccc(Br)cc2)cc1	1	1
O=C(/C(=C\c1ccc(Cl)c([N+](=O)[O-])c1)S(=O)(=O)c1ccc(Br)cc1)c1ccc(Br)cc1	10	1
CN(C)c1ccc(/C=C(/SCc2ccc(Cl)cc2)C(=O)c2ccc([N+](=O)[O-])cc2)cc1	> 100	50
COc1ccc(S(=O)(=O)/C(=C/c2ccc(Cl)cc2Cl)C(=O)c2ccc(Br)cc2)cc1	20	20
COc1ccc(S(=O)(=O)/C(=C/c2ccc(Br)cc2)C(=O)c2ccc(Br)cc2)cc1	6	6
CN(C)c1ccc(/C=C(/SCc2ccc(Cl)cc2)C(=O)c2ccc(Br)cc2)cc1	10	1
O=C(/C(=C\c1cc(Br)c(O)c(Br)c1)SCc1ccc(Br)cc1)c1ccc(Br)cc1	1	10
Cc1ccc(S(=O)(=O)/C(=C/c2sccc2C)C(=O)c2ccc(Br)cc2)cc1	25	25
CC(=O)Nc1ccc(/C=C(/SCc2ccc(F)cc2)C(=O)c2ccc(C(=O)O)cc2)cc1[N+](=O)[O-]	10	1
O=C(/C(=C/c1ccc(Cl)cc1)Cc1ccc(Cl)cc1)c1ccc(Cl)cc1Cl	10	1
CCOc1ccc(/C=C(\C(=O)c2ccc(Br)cc2)S(=O)(=O)c2ccc(Br)cc2)c(OCC)c1	10	1
Cc1cc(C)cc(/C=C(/SCc2ccc(Br)cc2)C(=O)c2ccccc2Cl)c1	10	10
O=C(/C(=C\c1c(O)cc(O)cc1O)S(=O)(=O)c1ccc(Br)cc1)c1ccc(Cl)cc1	> 100	> 100
COc1cc(/C=C(\C(=O)c2ccc(Cl)cc2)S(=O)(=O)Cc2ccccc2Cl)cc(OC)c1	> 100	50
O=C(/C(=C\c1ccc(Br)cc1)S(=O)(=O)Cc1ccc(F)cc1)c1ccc(Cl)cc1	> 100	50
O=C(/C(=C\c1ccccc1O)Sc1ccccc1Br)c1ccc(Br)cc1	50	50
COc1ccsc1/C=C(\C(=O)c1ccc(Br)cc1)S(=O)(=O)Cc1ccc(Cl)cc1	50	25

SMILES	GI50 [1] [µM]	GI50 [2] [µM]
O=C(/C(=C\c1ccc(O)cc1)S(=O)(=O)Cc1ccc(F)cc1)c1ccc(Br)cc1	10	10
O=C(/C(=C\c1ccc(F)c([N+](=O)[O-])c1)SCc1ccc(F)cc1)c1ccc(SCc2ccc(F)cc2)c([N+](=O)[O-])c1	25	1
COc1cc(OC)c(/C=C(\C(=O)c2ccc(Br)cc2)S(=O)(=O)c2ccc(Br)cc2)c(OC)c1	> 100	> 100
O=C(/C(=C\c1ccc(O)cc1O)S(=O)(=O)c1ccccc1Br)c1ccc(Br)cc1	> 100	50
Cc1ccc(S(=O)(=O)/C(=C/c2ccc(Oc3ccccc3)cc2)C(=O)c2ccc(Cl)cc2)cc1	1	1
O=C(/C(=C\c1cc(Cl)c(O)c(Cl)c1)S(=O)(=O)Cc1ccc(Br)cc1)c1ccc(Br)cc1	25	25
O=C(/C(=C\c1ccc([N+](=O)[O-])c(O)c1)SCc1ccc(Br)cc1)c1cc(Cl)ccc1O	10	10
Cc1cc(C)cc(/C=C(/SCc2ccc(F)cc2)C(=O)c2ccc(Br)cc2)c1	10	1
O=C(/C(=C\c1ccc(OCc2ccccc2)cc1)SCc1ccc(Cl)cc1)c1ccc(Cl)cc1	1	10
O=C(/C(=C\c1ccc(O)cc1O)Sc1ccccc1Br)c1ccc(Br)cc1	50	50
O=C(/C(=C\c1ccc(Cl)cc1)SCc1ccc(Cl)cc1)c1ccccc1Cl	30	1
O=C(C(=Cc1ccc(O)c([N+](=O)[O-])c1)SCc1ccc(Br)cc1)c1ccc([N+](=O)[O-])c(Cl)c1	1	1
O=C(/C(=C\c1ccc(O)c([N+](=O)[O-])c1)SCc1ccc(Cl)cc1)c1ccc(Cl)cc1	10	10
Cc1ccc(CS(=O)(=O)/C(=C/c2ccccc2OCc2ccccc2)C(=O)c2ccc(Cl)cc2)cc1	1	1
O=C(/C(=C\c1ccc(Br)cc1)S(=O)(=O)c1ccccc1Br)c1ccc(Br)cc1	1	1
O=C(O)c1ccc(C(=O)/C(=C\c2ccc(O)c([N+](=O)[O-])c2)SCc2ccc(F)cc2)cc1	> 100	50
O=C(/C(=C\c1ccc(Oc2ccccc2)cc1)SCc1ccccc1Cl)c1ccc(Cl)cc1	1	1

More lines, now with the values ahead:

GI50 [1] [µM]	GI50 [2] [µM]	SMILES
1	1	O=C(/C(=C\c1ccc(F)cc1F)Sc1ccc(Br)cc1)c1ccc(Br)cc1
1	1	O=C(/C(=C\c1ccc(Cl)cc1Cl)Sc1ccc(Br)cc1)c1ccc(Br)cc1
> 100	> 100	Cc1ccc(S/C(=C/c2ccc(F)cc2F)C(=O)c2ccc(Br)cc2)cc1
10	10	COc1ccc2[nH]cc(/C=C(/Sc3ccc(Br)cc3)C(=O)c3ccc(Br)cc3)c2c1
10	1	O=C(/C(=C\c1ccc([N+](=O)[O-])c(O)c1)SCc1ccc(Br)cc1)c1c(F)c(F)c(F)c(F)c1F
10	1	O=C(/C(=C\c1ccc(Cl)c([N+](=O)[O-])c1)Sc1ccc(Br)cc1)c1ccc(Br)cc1
1	1	O=C(/C(=C\c1ccc(O)c([N+](=O)[O-])c1)Sc1ccc(Br)cc1)c1c(F)c(F)c(F)c(F)c1F
25	25	Cc1ccc(S/C(=C/c2c(F)c(F)c(F)c(F)c2F)C(=O)c2ccc(Cl)cc2)cc1
10	1	Cc1ccc(S/C(=C/c2c[nH]c3ccccc23)C(=O)c2ccc(Cl)cc2)cc1
1	1	Cc1cc(C)cc(/C=C(\C(=O)c2ccc(Cl)cc2)S(=O)(=O)Cc2ccc(Cl)cc2)c1
25	1	COc1ccc(/C=C(/Sc2ccc(Br)cc2)C(=O)c2ccc(Br)cc2)cc1
1	1	Cc1ccc(S/C(=C/c2c[nH]c3ccc(Br)cc23)C(=O)c2ccc(Cl)cc2)cc1
> 100	> 100	CSc1ccc(/C=C(/SCc2ccc(Cl)cc2)C(=O)c2ccc(C(=O)O)cc2)cc1
1	1	Cc1ccc(CS/C(=C/c2ccc(Cl)c([N+](=O)[O-])c2)C(=O)c2ccc(C(=O)O)cc2)cc1
25	25	O=C(O)c1cc(/C=C(/Sc2ccc(Br)cc2)C(=O)c2c(F)c(F)c(F)c(F)c2F)ccc1O
50	50	O=C(/C(=C\c1c(O)cc(O)cc1O)Sc1ccc(Br)cc1)c1ccc(Cl)cc1
25	10	O=C(/C(=C\c1ccc(O)c([N+](=O)[O-])c1)Sc1ccccc1Br)c1ccc(Cl)cc1
50	50	CC(=O)c1ccc(/C=C(/Sc2ccc(C)cc2)C(=O)c2ccc(Br)cc2)cc1
25	25	Cc1ccc(/C=C(/Sc2ccc(F)cc2)C(=O)c2ccc(Cl)cc2)s1

GI50 [1] [µM]	GI50 [2] [µM]	SMILES
25	25	Cc1ccc(CS/C(=C/c2cccc(Cl)c2Cl)C(=O)c2ccc(Cl)cc2)cc1
50	50	Cc1ccc(CS/C(=C/c2c(O)cc(O)cc2O)C(=O)c2ccc(Cl)cc2)cc1
10	10	Cc1ccc(CS/C(=C/c2cc(Cl)cc(Cl)c2)C(=O)c2ccc(Cl)cc2)cc1
10	1	COc1ccc(/C=C(/SCc2ccc(Cl)cc2)C(=O)c2ccc(Cl)cc2)cc1
1	1	O=C(/C(=C\c1ccc([N+](=O)[O-])c(O)c1)S(=O)(=O)c1ccc(Br)cc1)c1c(F)c(F)c(F)c(F)c1F
1	1	O=C(/C(=C\c1ccc(Br)cc1)SCc1ccc(Cl)cc1)c1ccc(Br)cc1
25	25	Cc1ccc(CS(=O)(=O)/C(=C/c2ccc(Cl)cc2)C(=O)c2ccc(Cl)cc2)cc1
50	1	COc1ccc(/C=C(/Sc2ccc(Br)cc2)C(=O)c2ccc(Cl)cc2)cc1
10	10	CCOc1ccc(/C=C(\C(=O)c2ccc(Cl)cc2)S(=O)(=O)Cc2ccc(C)cc2)cc1OC
20	6	COc1ccc(S/C(=C/c2ccc(Br)cc2)C(=O)c2ccc(Br)cc2)cc1
50	50	O=C(/C(=C\c1ccc(F)cc1C(F)(F)F)[S+]([O-])Cc1ccc(Cl)cc1)c1ccc(Cl)cc1 (stereo unspecified)
10	1	O=C(/C(=C\c1ccc(O)cc1)SCc1ccc(Cl)cc1)c1ccc(Br)cc1
25	10	COc1cc(OC)c(/C=C(\C(=O)c2ccc(Cl)cc2)S(=O)(=O)c2ccc(C)cc2)c(OC)c1
25	50	Cc1ccc(S(=O)(=O)/C(=C/c2cccs2)C(=O)c2ccc(Cl)cc2)cc1
50	50	Cc1ccc(/C=C(\C(=O)c2ccc(Cl)cc2)S(=O)(=O)Cc2ccc(F)cc2)s1
10	10	O=C(/C(=C\c1ccc(O)c([N+](=O)[O-])c1)SCc1ccc(Br)cc1)c1c(F)c(F)c(F)c(F)c1F
10	10	COc1ccc(OC)c(/C=C(/SCc2ccc(Cl)c(Cl)c2)C(=O)c2ccc(Cl)cc2)c1
50	25	O=C(/C(=C\c1ccc(O)cc1O)Sc1ccc(Br)cc1)c1ccc(Cl)cc1
1	1	Cc1ccc(CS/C(=C/c2c[nH]c3ccc(Cl)cc23)C(=O)c2ccc(Cl)cc2)cc1
